Experimental data collected from several papers.
Protocols differ between the studies behind these lines.
Effect on: cell growth or viability

| Structure (SMILES) | cell line | method | time | IC50 |
| --- | --- | --- | --- | --- |
| CC(C(=O)NOCc1ccccc1)c1cccc(C(OC(=O)NOCc2ccccc2)c2ccccc2)c1 (stereo not drawn) | L1210 | – | 48 h | 9.7 µM |
| C[C@@H]1C[C@H](O)[C@]2(O)O[C@@H]3C[C@@]4(C)[C@@H](CC[C@@H]5[C@@H]4CC[C@]4(C)[C@@H](C6=CC(=O)OC6)CC[C@]54O)C[C@H]3O[C@@H]2O1 | L6 | resazurin | 72 h | 7.63 µM |
| COc1cccc2c1C(=O)c1c(O)c3c(c(O)c1C2=O)C[C@@](O)(C(C)=O)C[C@@H]3O[C@H]1C[C@H](N)[C@H](O)[C@H](C)O1 | GISTT1 | resazurin | 72 h | < 0.07 µM |
| CC(C(=O)NC1CCCCC1)c1cccc(C(OC(=O)NC2CCCCC2)c2ccccc2)c1 (stereo not drawn) | L1210 | – | 48 h | 9.6 µM |
| C[C@H]1O[C@@H](O[C@H]2[C@@H](O)C[C@H](O[C@H]3[C@@H](O)C[C@H](O[C@H]4CC[C@@]5(C)[C@H](CC[C@@H]6[C@@H]5CC[C@]5(C)[C@@H](C7=CC(=O)OC7)CC[C@]65O)C4)O[C@@H]3C)O[C@@H]2C)C[C@H](O)[C@@H]1O | GISTT1 | resazurin | 72 h | < 0.16 µM |
| COc1cc(C(=O)c2sc3ccccc3c2N)cc(OC)c1OC | L1210 | – | 48 h | 0.35 µM |
| C[C@@H]1C[C@H](O)[C@]2(O)O[C@@H]3C[C@@]4(C=O)[C@@H](CC[C@@H]5[C@@H]4CC[C@]4(C)[C@@H](C6=CC(=O)OC6)CC[C@]54O)C[C@H]3O[C@@H]2O1 | L6 | resazurin | 72 h | 7.5 µM |
| CC(C(=O)N1CCCCC1)c1cccc(C(OC(=O)N2CCCCC2)c2ccccc2)c1 (stereo not drawn) | L1210 | – | 48 h | 15 µM |
| CC(C)=CCOc1c2occc2cc2ccc(=O)oc12 | COLO 205 | MTT | 72 h | > 100 µM |
| O=C1CCN(S(=O)(=O)c2ccc(F)cc2)CC(=O)c2ccccc2N1 | L6 | – | – | > 280 µM |
| CC(C(=O)NC1CCCC1)c1cccc(C(OC(=O)NC2CCCC2)c2ccccc2)c1 (stereo not drawn) | FM3A | – | 48 h | 12 µM |
| COc1ccc2c(c1)NC(=O)CN2c1nc(Cl)nc2c1COC2 | MDA-MB-453 | MTS | 72 h | 0.0193 µM |
| COc1cc([C@@H]2c3cc4c(cc3[C@H](O)[C@H]3COC(=O)[C@H]23)OCO4)cc(OC)c1OC | L6 | – | – | 4 ng/mL |
| CC(C(=O)NCCc1ccccc1)c1cccc(C(OC(=O)NCCc2ccccc2)c2ccccc2)c1 (stereo not drawn) | L1210 | – | 48 h | 8.2 µM |
| N.N.[Cl][Pt][Cl] | NCI-H460 | – | 48 h | 21.6 µM |
| COc1cc(C(=O)c2cc3c(-c4ccccc4)c(OC)ccc3o2)cc(OC)c1OC | L1210 | – | 48 h | > 50 µM |
| CC(C(=O)N1CCCC1)c1cccc(C(OC(=O)N2CCCC2)c2ccccc2)c1 (stereo not drawn) | FM3A | – | 48 h | 35 µM |
| COc1ccc2c(c1)NC(=O)CN2c1nc(C)nc(C)c1C | MDA-MB-453 | MTS | 72 h | 0.0043 µM |
